Assay outcomes (PubChem)
ROMK primary – ROMK potassium channel modulators, primary screen, cell-based, thallium flux, MLSMR library | Tet-inducible ROMK, thallium flux fluorescence; actives lie on both sides | B-score at 10 µM | 130,000 tested, 2% active | AID 1918, 2009;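 active = signal ratio slope over the read window, or its plate-corrected B-score, at least 3 SD from the plate mean, either direction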;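 also: B-score of the F/F0 ratio slope over 7 to 12 s after thallium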
Target sequence (P48048 whole entry, looked up): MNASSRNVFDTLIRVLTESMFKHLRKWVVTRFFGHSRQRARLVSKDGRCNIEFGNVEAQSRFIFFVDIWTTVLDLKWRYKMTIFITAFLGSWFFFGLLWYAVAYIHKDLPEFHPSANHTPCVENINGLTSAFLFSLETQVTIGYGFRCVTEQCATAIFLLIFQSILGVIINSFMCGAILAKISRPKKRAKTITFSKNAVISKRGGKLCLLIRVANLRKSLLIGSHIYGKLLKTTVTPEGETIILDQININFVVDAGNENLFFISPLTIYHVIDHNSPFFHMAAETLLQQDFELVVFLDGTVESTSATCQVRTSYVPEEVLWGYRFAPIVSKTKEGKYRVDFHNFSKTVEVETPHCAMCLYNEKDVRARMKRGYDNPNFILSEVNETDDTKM
Calb biofilm kill – clotrimazole potentiators killing C. albicans biofilm, primary screen, 4-compound mixtures. 120,000 tested, 0.02% active. AID 1242, 2008. inhibition, % at 7.6 µM. C. albicans biofilm persisters + clotrimazole, fluorescence viability; primary screen in compound mixtures of four per well;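 also: compounds exposed to preformed 24 h biofilms for 48 h; 0% = untreated biofilm control and 100% = clotrimazole plus chlorhexidine kill blank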
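System: C. albicans CAF4-2 wild-type biofilms; Medium: RPMI/MOPS medium, pH 7.0; Reagent: Clotrimazole, 50 µg/mL; Times: biofilm formation 24 h, compound exposure 48 h, 37 °C; Detection: 2-h Alamar Blue fluorescence, 535/590 nm excitation/emission; Evaluation: percent inhibition of biofilm viability.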
Pf gametocyte – late stage P. falciparum gametocyte viability inhibitors, primary screen, ATP luminescence, HTS; P. falciparum stage V gametocytes, 24 h; 150,000 tested, 0.065% active; inhibition, % at 10.9 µM; AID 743093, 2013;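 active = inhibition above the mean plus 3 SD of compounds within the control limits, set per campaign, cut at about 38% in these data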;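 also: 0% = DMSO wells and 100% = medium only without gametocytes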
ROMK hit retest – ROMK channel modulator hit retest, confirmation, cell-based, thallium flux, duplicate, resupplied hits; shares compounds with ROMK primary; fluorescence ratio; active compounds read low; normalized thallium flux (F/F0 slope) at 10 µM; 3,000 tested, 54% active;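 active = Flux at 10 µM at least 3 SD below or above vehicle control mean in one or both replicates; inconclusive = no clear call, values can overlap the other calls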
* hit, by the source's call; u = inconclusive; x = not tested or not shown. This is one part of a sample in which hits are shown more often than they occur.

SMILES	ROMK primary	Calb biofilm kill	Pf gametocyte	ROMK hit retest
COc1ccc(/C=N/NC(=O)c2nc(Cl)c(Cl)c(N)c2Cl)cc1COc1ccc(F)cc1F	x	x	17.6	x
N#C/C(=C\c1ccc(Cl)cc1)c1nc(-c2ccco2)cs1	0.613	14.2	17.5	x
Cc1ccc(S(=O)(=O)/N=C/c2cc(Br)ccc2O)cc1	0.764	11.3	-12.8	x
CC(=O)N1CCN(C(=S)c2cccc([N+](=O)[O-])c2)CC1	0.587	17.9	-14.8	x
COc1ccc2[nH]c(-c3cccc(F)c3)cc(=O)c2c1	4.03*	-0.1	14.0	0.0948
Fc1ccc(-n2cc(-c3ccccc3)c3c(NN4CCOCC4)ncnc32)cc1	-4.19*	11.4	13.9	0.0481*
COc1ccccc1/C=C/C1(C(=O)NC2CCCC2)CC(=O)N1c1ccc(C)cc1 (centres undefined)	-4.96*	16.3	16.4	0.0621*
CCCCC(=O)Nc1ccc(Br)cn1	-0.306	x	x	x
Oc1ccc(C2C=C(c3ccc(F)cc3)Nc3ncnn32)cc1 (centres undefined)	x	9.2	0.0	x
O=C(C1CC1)N1CCc2sccc2C1c1ccc(Cl)cc1 (centres undefined)	x	17.0	-9.1	x
CCN1CCN(C(=O)c2ccc(Cn3c(=O)[nH]c4cc(OC)c(OC)cc4c3=O)cc2)CC1	0.209	x	x	x
O=C(NCc1ccc(F)cc1)C1CCN(S(=O)(=O)N2CCCC2)CC1	-0.231	13.8	-9.1	x
Cc1ccc(NC(=O)CN(C)c2ccc(S(=O)(=O)N3CCCC3)cn2)cc1	-0.95	9.2	11.8	x
C=CC[C@H](CC(=O)NCCO)C(=O)NC[C@@H](OC(=O)[C@@H](CC=C)CC(=O)OC(C)(C)C)c1ccccc1	x	x	17.1	x
O=C(NCc1nnc(SCc2ccc(F)cc2)n1-c1ccccc1)C12CC3CC(CC(C3)C1)C2	-2.46*	16.2	x	0.0559*
CCOC(=O)CN1C(=O)/C(=C2\SC(=S)N(NC(=O)c3cccnc3)C2=O)c2ccccc21	x	x	-5.0	x
COCCCn1c(C)nc2c(c1=O)c1nc3ccccc3nc1n2CCc1ccccc1	-3.96*	x	x	0.0498*
Cn1cnnc1Sc1ccc(/C=C(\CC(=O)O)c2nc3ccccc3s2)cc1[N+](=O)[O-]	x	13.9	14.2	x
Cc1c(/C(O)=C2\C(=O)C(=O)N(CCN(C)C)C2c2ccccc2)cnn1-c1ccccc1 (centres undefined)	x	20.8	8.7	0.0779
Cc1oc(-c2ccc(Cl)cc2)nc1CN1CCCC(C(=O)NCc2ccccn2)C1 (centres undefined)	-0.294	x	8.8	x
COC(=O)c1ccc2c(c1)C(C)(C)C(/C=C/c1ccc(OC)c(OC)c1OC)=[N+]2C	x	x	x	0.0584*
Cn1nc(C(C)(C)C)cc1NC(=O)Nc1cc(Cl)cc(Cl)c1	x	-0.1	-13.2	x
Nc1ccccc1C(=O)NCC1(c2ccccc2)CCCC1	x	x	-21.3	x
CC1=Nc2ccccc2/C1=C\c1sc(Nc2ccc(C)cc2)nc1O	2.01*	8.6	-7.5	0.0949
Cc1cc(-c2nc(C)c(-c3nnc(SCC(=O)Nc4ccc(Cl)cc4)n3C)s2)no1	0.253	20.7	-5.8	x
SMILES	ROMK primary	Calb biofilm kill	Pf gametocyte	ROMK hit retest
Cc1ccc(-c2nn3c(C)nnc3s2)cc1NCc1c(F)cccc1Cl	x	x	x	0.0754
Cn1cncc1C#Cc1ccc2cc(CCO)oc(=O)c2c1	x	x	16.1	x
Cc1ccc(CNC(=O)Cn2ccc3ccccc3c2=O)o1	x	x	5.2	0.0733
COc1ccc(-n2c(Cc3ccccc3)nnc2SCc2ccc([N+](=O)[O-])cc2)cc1	-2.32*	0.8	6.6	0.0599*
N#C/C(=C/c1ccc(N2CCCCCC2)o1)c1cccc(F)c1	-2.9*	x	x	0.0571*
OCCN(CC(O)Cn1ccc2ccccc21)CC(O)Cn1ccc2ccccc21 (centres undefined)	-4.79*	x	10.7	0.0558*
COc1cccc(-c2ncc3ccccc3c2COC(=O)CCC(=O)O)c1	x	x	12.9	x
CC1Cc2ccccc2N1C(=O)CSc1nnnn1C (centres undefined)	-0.753	x	x	x
CCOC(=O)c1c(NC(=S)Nc2ccccc2)sc(C)c1C	x	6.9	10.4	x
CC(C)CCNC(=O)c1csc2c1CCCCC2	-0.576	15.7	11.8	x
CCCCOC(=O)N1CCOCCOCCOCC1	x	16.7	-41.5	x
CCOC(=O)C1=C(C)NC(C)=C(C(=O)OC)C1c1cccc(Cl)c1Cl (centres undefined)	x	16.4	x	0.0726
O=C(NCCN1CCN(c2ccccc2)CC1)Nc1cccc(Cl)c1	x	x	-18.2	x
O=C(O)c1ccc(N2C(=O)c3ccc(C(=O)c4cccc([N+](=O)[O-])c4)cc3C2=O)cc1	2.22*	5.4	20.4	0.0878
COC(=O)c1ccc(/C=C(\C#N)C(=O)NC(C)c2ccccc2)cc1 (centres undefined)	x	28.3	x	0.049*
N#C/C(=C\c1ccncc1)c1nc2c(s1)CCCC2	-2.03*	-2.5	-25.3	0.0629*
Cc1ccc(CC(=O)O/N=C(\N)Cc2ccc([N+](=O)[O-])cc2)cc1	x	12.7	29.4	x
CC(C)c1ccc(-n2c(-c3ccccc3)c[n+]3c2CCc2ccccc2-3)cc1	-6.01*	34.7*	-24.1	0.0411*
O=C1c2ccccc2C(O)(c2ccccc2)N1C1CC1 (centres undefined)	x	28.1	4.9	x
CC(NC(=O)CC12CC3CC(CC(C3)C1)C2)C(=O)O (centres undefined)	2.12*	x	-24.0	0.0909
COC(=O)CCC(=O)Nc1ccc(Cl)c(Cl)c1	0.0121	x	x	x
COc1ccc(-c2cc(C(=O)Nc3ccccc3SC)no2)cc1	0.359	x	-36.8	x
CC(=O)c1c(C)nc(-c2cccc([N+](=O)[O-])c2)n1O	-4.71*	22.6	12.3	0.0631*
O=[N+]([O-])c1ccc(N2CCN(C(=S)c3cccc([N+](=O)[O-])c3)CC2)cc1	-3.07*	23.0	-5.0	0.0646*
CCCN1C2CCCC1CC(NC(=O)Nc1cccc(C(C)=O)c1)C2 (centres undefined)	x	x	-26.2	x
SMILES	ROMK primary	Calb biofilm kill	Pf gametocyte	ROMK hit retest
CCOc1ccccc1C1C(C#N)=C(N)Oc2cc(N)ccc21 (centres undefined)	-4.2*	x	8.1	0.0531*
CC(=O)c1cc(-c2ccccc2)n(CC(=O)N2CCCC2)c1C	0.0549	13.9	-37.2	x
CC(CN1CCCC1)OC(=O)c1ccc(Cl)cc1 (centres undefined)	x	x	22.2	x
Cc1oc2cc(O)ccc2c(=O)c1-c1ccccc1	0.0112	22.1	-15.8	x
Cc1ccc(NC(=S)NNC(=O)c2ccccc2O)c(C)c1	2.88*	10.6	11.0	0.0635*
Cc1cc(NS(C)(=O)=O)c(=O)n(Cc2c(F)cccc2Cl)c1	x	x	4.7	x
Cc1nc(SCC(=O)Nc2cccnc2Cl)nc(C)c1C	0.396	14.9	x	x
COC(=O)CSc1nc(C)cc(C(F)(F)F)c1C#N	x	x	-5.4	0.0733
COc1ccc(Cn2c3ccc(OC)cc3c3nc4ccccc4nc32)cc1	x	1.2	x	x
Cn1c(N=NC(=O)c2ccccc2)c(O)c2ccccc21	0.37	18.0	22.9	x
CCOC(=O)CN1C=C(c2ccc3ccccc3n2)C(C[N+](=O)[O-])c2ccccc21 (centres undefined)	-3.78*	x	x	0.0491*
N#Cc1ccc(C(=O)OCCCc2cc3ccccc3c(=O)o2)cc1	x	x	-18.0	x
C/C(=C/Cc1c(O)cc2oc(C)cc(=O)c2c1O)COC1OC(CO)C(O)C(O)C1O (centres undefined)	0.128	9.3	x	x
